Columns and labels:
[1] = molecular target: T1, Adrenergic receptor alpha-1 (Homo sapiens, UniProt P35348+P25100+P35368); assay: Binding affinity to adrenergic alpha1 receptor (unknown origin); type: protein assay
T1 sequence (P35348 whole entry): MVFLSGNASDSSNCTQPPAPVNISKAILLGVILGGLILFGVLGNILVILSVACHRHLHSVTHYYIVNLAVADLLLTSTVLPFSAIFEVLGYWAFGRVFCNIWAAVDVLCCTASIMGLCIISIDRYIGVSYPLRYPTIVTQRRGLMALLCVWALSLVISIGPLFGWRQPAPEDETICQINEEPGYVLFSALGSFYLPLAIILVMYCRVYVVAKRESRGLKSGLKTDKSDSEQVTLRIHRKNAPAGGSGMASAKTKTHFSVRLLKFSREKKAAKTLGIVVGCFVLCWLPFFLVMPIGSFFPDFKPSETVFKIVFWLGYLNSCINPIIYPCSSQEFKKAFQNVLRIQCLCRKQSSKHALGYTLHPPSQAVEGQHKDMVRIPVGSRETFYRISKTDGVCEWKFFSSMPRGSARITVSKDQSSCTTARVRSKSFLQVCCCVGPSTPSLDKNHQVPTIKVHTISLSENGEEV
T1 sequence (P25100 whole entry): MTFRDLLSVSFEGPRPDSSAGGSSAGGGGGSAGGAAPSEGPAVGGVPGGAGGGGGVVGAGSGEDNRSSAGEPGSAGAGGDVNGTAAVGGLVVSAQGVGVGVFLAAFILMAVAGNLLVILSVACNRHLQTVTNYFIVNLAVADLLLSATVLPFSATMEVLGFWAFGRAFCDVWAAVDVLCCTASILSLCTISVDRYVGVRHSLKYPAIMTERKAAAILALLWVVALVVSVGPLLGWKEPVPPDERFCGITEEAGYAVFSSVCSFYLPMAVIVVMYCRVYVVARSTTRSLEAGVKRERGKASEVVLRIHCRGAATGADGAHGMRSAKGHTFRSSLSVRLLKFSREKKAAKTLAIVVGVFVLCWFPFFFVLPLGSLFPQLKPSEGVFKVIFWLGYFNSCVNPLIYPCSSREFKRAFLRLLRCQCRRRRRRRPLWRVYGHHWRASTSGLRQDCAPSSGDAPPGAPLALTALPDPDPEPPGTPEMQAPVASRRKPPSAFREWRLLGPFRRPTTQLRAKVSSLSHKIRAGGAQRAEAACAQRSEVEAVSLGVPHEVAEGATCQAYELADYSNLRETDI
T1 sequence (P35368 whole entry): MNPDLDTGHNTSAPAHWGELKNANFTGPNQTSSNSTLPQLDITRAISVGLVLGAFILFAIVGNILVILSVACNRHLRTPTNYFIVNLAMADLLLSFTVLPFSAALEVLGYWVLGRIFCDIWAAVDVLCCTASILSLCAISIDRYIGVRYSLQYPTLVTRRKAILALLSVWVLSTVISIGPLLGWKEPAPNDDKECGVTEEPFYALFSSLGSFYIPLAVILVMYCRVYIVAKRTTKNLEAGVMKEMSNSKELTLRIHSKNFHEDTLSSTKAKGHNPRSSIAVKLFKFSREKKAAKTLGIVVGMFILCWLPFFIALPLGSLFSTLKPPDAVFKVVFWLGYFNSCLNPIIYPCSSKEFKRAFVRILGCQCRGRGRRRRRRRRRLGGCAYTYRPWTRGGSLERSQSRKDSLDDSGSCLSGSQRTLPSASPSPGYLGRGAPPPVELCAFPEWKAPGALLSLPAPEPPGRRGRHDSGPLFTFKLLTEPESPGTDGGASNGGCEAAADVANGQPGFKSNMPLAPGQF

Rattus norvegicus = assay: Antipsychotic activity in orally dosed Sprague-Dawley rat assessed as inhibition of PCP-induced hyperactivity administered 20 mins before PCP stimulation and measured after 1 hr; type: functional, organism-based; conditions: dose 1-10 mg/kg, time 80.0 min
How it was run: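 Male Sprague-Dawley rats dosed orally 20 min before PCP (5 mg/kg) injection. Locomotor activity recorded for 1 h after PCP, read as total travel distance. Mean ± standard error of the mean, n = 8-10 per group.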

[2] = molecular target: T2, Adrenergic receptor alpha-1 (Rattus norvegicus, UniProt P15823+P23944+P43140); assay: Displacement of [3H]-prazosin from adrenergic alpha1 in rat cerebral cortex; type: tissue-based
T2 sequence (P15823 whole entry): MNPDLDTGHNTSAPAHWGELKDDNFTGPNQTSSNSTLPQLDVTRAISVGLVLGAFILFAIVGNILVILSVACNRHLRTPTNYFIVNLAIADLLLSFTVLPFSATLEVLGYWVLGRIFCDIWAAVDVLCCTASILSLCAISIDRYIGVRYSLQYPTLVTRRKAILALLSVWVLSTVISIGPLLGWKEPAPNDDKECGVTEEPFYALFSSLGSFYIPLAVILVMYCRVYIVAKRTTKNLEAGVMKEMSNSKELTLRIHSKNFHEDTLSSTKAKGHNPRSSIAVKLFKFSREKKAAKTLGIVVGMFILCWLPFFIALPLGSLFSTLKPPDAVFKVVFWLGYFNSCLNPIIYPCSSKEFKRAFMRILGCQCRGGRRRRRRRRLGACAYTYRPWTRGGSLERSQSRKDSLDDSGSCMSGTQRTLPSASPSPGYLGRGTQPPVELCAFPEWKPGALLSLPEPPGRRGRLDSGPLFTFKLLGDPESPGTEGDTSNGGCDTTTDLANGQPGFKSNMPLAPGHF
T2 sequence (P23944 whole entry): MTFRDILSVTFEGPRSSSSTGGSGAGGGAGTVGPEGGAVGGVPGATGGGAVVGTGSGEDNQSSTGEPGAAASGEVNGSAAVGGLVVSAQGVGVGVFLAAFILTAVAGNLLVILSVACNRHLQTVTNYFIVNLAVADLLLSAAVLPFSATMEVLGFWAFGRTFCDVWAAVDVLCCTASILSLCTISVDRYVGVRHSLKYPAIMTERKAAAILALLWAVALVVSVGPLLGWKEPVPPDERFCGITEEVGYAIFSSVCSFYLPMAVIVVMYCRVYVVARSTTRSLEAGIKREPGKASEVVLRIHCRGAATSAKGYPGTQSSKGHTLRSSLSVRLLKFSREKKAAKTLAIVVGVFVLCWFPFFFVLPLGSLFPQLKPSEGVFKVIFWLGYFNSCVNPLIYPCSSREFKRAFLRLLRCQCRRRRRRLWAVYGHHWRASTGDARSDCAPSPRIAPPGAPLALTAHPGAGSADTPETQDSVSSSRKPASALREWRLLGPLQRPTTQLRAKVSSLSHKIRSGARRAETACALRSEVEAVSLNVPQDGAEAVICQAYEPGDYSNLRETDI
T2 sequence (P43140 whole entry): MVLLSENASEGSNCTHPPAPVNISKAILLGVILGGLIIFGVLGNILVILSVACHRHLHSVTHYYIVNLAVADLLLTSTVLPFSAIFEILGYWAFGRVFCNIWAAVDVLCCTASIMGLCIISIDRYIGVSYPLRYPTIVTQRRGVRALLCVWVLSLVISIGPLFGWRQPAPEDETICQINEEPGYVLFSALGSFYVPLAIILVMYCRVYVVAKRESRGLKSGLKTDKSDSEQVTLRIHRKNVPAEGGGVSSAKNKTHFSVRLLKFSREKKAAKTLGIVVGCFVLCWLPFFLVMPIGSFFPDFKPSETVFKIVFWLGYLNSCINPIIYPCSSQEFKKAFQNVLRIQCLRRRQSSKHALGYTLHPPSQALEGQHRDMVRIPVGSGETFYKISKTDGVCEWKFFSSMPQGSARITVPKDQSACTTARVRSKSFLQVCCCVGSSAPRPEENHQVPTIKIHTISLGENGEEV
How it was run: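 Eight-concentration displacement curves, two independent experiments in duplicate, value is the mean Ki.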

| Ki [1] [nM] | Ki [2] [nM] | SMILES | Activity (Rattus norvegicus) |
| --- | --- | --- | --- |
| 1.2 | – | CN1CC2c3ccccc3Oc3ccc(Cl)cc3C2C1 (stereo not drawn) [ASENAPINE] | – |
| – | 155 | CN(C)C(=O)N[C@H]1CC[C@H](CCN2CCN(c3cccc(Cl)c3Cl)CC2)CC1 [CARIPRAZINE] | Dose-dependent effect |

— ChEMBL document CHEMBL4673287, “Synthesis and biological evaluation of novel antipsychotic trans-4-(2-(1,2,4,5-tetrahydro-3H-benzo[d]azepin-3-yl)ethyl)cyclohexan-1-amine derivatives targeting dopamine/serotonin receptor subtypes” (Bioorg Med Chem Lett, 2021)
